# Compounds with a hit are over-represented: about 3.1% of the library has one in this group of screens.
# FN deposition inh – inhibitors of fibronectin matrix deposition, primary screen, AH1F cells, Alexa488-fibronectin fluorescence, plate reader; AH1F fibroblasts, overnight; inhibition, % at 12.6 µM; actives 0.086% (n = 350,000);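 active = mean inhibition across replicates of 30% or more, regardless of how many single replicates reach that level; inconclusive = mean under 30% yet at least half of replicates reach 30%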
#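 Assay system: AH1F fibroblasts / Quantity: 10000 cells per well / Medium: DMEM plus 2% serum, read in PBS / Reagent: labelled fibronectin 24 nM / Dosing: single dose, pinned / Times: 1 h cell attachment, overnight exposure to compound and label / Signal: fluorescence, ex 485 nm, em 525 nm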
# PGC1a acetyl inh – inhibitors of PGC1a acetylation signal, primary screen, cell-based, U2OS, AlphaScreen, inhibitor mode; AlphaScreen anti-acetyl-lysine; with virally co-expressed GCN5 acetyltransferase; inhibition, % at 15.6 µM; actives 0.17% (n = 350,000); AID 651687, 2012;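 active = every replicate shows inhibition of at least 40%; inconclusive = mean inhibition at least 40% but some replicate below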
# Env fusion inh – inhibitors of HIV-1 Env-driven cell-cell fusion, primary screen, HeLa-JRFL effector, CEM21 target cells, luciferase. actives 1.1% (n = 360,000). AID 651610, 2012. inhibition, % at 12.3 µM;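 active = mean replicate inhibition score of at least 50 and every replicate individually at or above 50; inconclusive = only one of the two criteria met; inactive = mean below 50 and not all replicates reaching 50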
# FGF22 binding – binders of human FGF22 protein, primary screen, FGF22 synaptogenesis inhibitor project, biophysical, thermal shift, single point; AID 651658, 2012; actives 1.5% (n = 340,000); activity (Tm shift, normalised), % at 9.99 µM; recombinant FGF22 thermal shift, SYPRO orange fluorescence; percent of sucrose octasulfate shift, DMSO zero; Fibroblast growth factor 22 (Homo sapiens), Q9HCT0;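 active = mean Tm shift, scaled 0 neutral to 100 positive control, at about 1.3% or above, every replicate too, limit read from the data; inconclusive = no clear call, values can overlap the other calls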
# Target sequence (Q9HCT0 whole entry, looked up): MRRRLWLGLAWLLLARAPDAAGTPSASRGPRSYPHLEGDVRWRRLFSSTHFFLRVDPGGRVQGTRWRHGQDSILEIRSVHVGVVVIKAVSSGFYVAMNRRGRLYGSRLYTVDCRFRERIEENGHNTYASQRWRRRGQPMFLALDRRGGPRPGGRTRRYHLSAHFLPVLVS
# EWS-Fli block – EWS/Fli-driven NR0B1 reporter inhibitors, primary screen, A673 cells, NR0B1 luciferase, luminescence, MLPCN library. viability-normalised. inhibition, % at 12.6 µM. actives 0.67% (n = 350,000). AID 651661, 2012;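 active = mean inhibition of at least 50% after viability correction, with every replicate also passing that limit; inconclusive = mean reaches 50% but only one of two replicates passes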;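 note: firefly luciferase signal divided by Alamar Blue viability fluorescence both relative to DMSO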
# PAX8 inh HTS – inhibitors of PAX8-driven TPO luciferase reporter, primary screen, RMG-I cells, single concentration; SteadyGlo, 24 h; actives 1.2% (n = 360,000); AID 652154, 2013; inhibition, % at 12.6 µM;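 active = mean replicate inhibition at least 60% with every replicate also reaching 60%; inconclusive = only one of the two criteria is met; inactive = mean below 60% and not all replicates reaching 60%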;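 note: luciferase light reporting Pax8 driven TPO promoter activity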
# Hits are given with their value; - = inactive; ? = inconclusive; . = no result shown; ! = not confirmed by another sample.
SMILES,FN deposition inh,PGC1a acetyl inh,Env fusion inh,FGF22 binding,EWS-Fli block,PAX8 inh HTS
COc1ccc(/C=N/Nc2cc(N3CCCC3)nc(N3CCCC3)n2)cc1,-,.,-,-,-,68
COC(c1ccccc1)c1nnc(CCC(=O)N2CCN(Cc3cccs3)CC2)o1 (centres undefined),-,-,-,-,-,-
Cc1ccccc1OCC(=O)Nc1cccc(C(=O)O)c1,-,.,76.0,-,82.6,93.4
O=C(Nc1ccc(Br)c(C(F)(F)F)c1)c1ccc(C(F)(F)F)cc1,39.6,-,-,-,-,-
O=C(c1cccnc1)N1C[C@H]2[C@@H](c3ccccc31)[C@H](CO)N2CC1CCCC1,32.2,-,.,-,-,-
C[C@@H]1CCCCO[C@H](CN(C)Cc2ccc(Cl)c(Cl)c2)[C@@H](C)CN([C@@H](C)CO)C(=O)c2cc(NC(=O)c3ccccc3)ccc2O1,-,-,-,-,-,82
O=C(c1[nH]c(C(F)(F)F)nc1-c1ccccc1)N1CCN(c2ccccc2)CC1,-,-,-,-,65,-
O=S(=O)(c1ccc(Cl)c(NC(=S)Nc2cccc(O)c2)c1)N1CCOCC1,-,-,-,1.7,-,-
CNC(=O)C[C@@H]1CC[C@H]2[C@@H](COc3ccc(NC(=O)C(C)C)cc3C(=O)N2C)O1,-,-,-,-,-,-
O=C(C[C@@H]1C=C[C@@H](NS(=O)(=O)c2ccc(F)cc2)[C@@H](CO)O1)NC1CCCCC1,.,-,-,-,-,-
Nc1ccc(O)c(-c2nc3ccccc3s2)c1,-,-,-,.,.,-
O=[N+]([O-])c1ccc(-c2nc(C(Cl)Cl)c3ccccc3n2)cc1,-,-,73.6,-,67.4,-
COc1ccccc1NC(=O)Nc1nc(CC(=O)Nc2ccc(OC)c(OC)c2)cs1,-,.,-,-,-,-
C[C@H]1CN([C@@H](C)CO)C(=O)c2cccc(NC(=O)Nc3cccc4ccccc34)c2O[C@@H]1CN(C)C(=O)Nc1ccc(C(F)(F)F)cc1,.,-,-,-,-,74
CC(C)(C)c1ccc(S(=O)(=O)NCc2ccc(C(=O)NCc3ccccn3)cc2)cc1,-,.,-,-,-,-
CC(=O)N1[C@H](CNC(=O)CN2CCOCC2)[C@H](c2ccccc2)[C@@H]1CO,-,-,.,.,-,-
C[C@H]1CN([C@@H](C)CO)C(=O)c2cccc(NC(=O)Nc3cccc4ccccc34)c2O[C@H]1CN(C)S(C)(=O)=O,.,-,-,.,-,-
O=C1C(Cl)=C(Nc2ccc(O)cc2)C(=O)c2ccccc21,-,.,-,-,57,-
CC[C@]12c3[nH]c4ccc(Cl)cc4c3CCN1C(=O)[C@@H](CC(=O)NCc1ccco1)C[C@@H]2C(=O)N1CCN(C(=O)C2CC2)CC1,-,-,-,-,-,-
C[C@@H]1CN([C@H](C)CO)C(=O)c2cc(/C=C/c3ccccc3)cnc2O[C@H]1CN(C)C(=O)CN1CCOCC1,.,-,-,-,-,-
COCC(=O)N(C)C[C@@H]1Oc2cc(C#CCC3CCCC3)ccc2S(=O)(=O)N([C@@H](C)CO)C[C@@H]1C,.,-,-,-,-,74
Cc1cccc(OCC(=O)Nc2cc(NC(=O)COc3cccc(C)c3C)cc(C(=O)O)c2)c1C,-,-,-,-,-,-
Cc1cccc2sc(NC(=O)CN3C(=O)NC4(CCCC4)C3=O)nc12,.,-,-,-,-,-
COc1ccc([C@@]23Oc4cc(OC)cc(OC)c4[C@]2(O)[C@H](O)[C@H](C(=O)N(C)C)[C@H]3c2ccccc2)cc1,-,.,-,-,-,86.8
C=C1CCN([C@H](C(=O)OCc2cccc(C)c2)C(C)C)S(=O)(=O)c2ccccc21,-,.,76,-,-,-
SMILES,FN deposition inh,PGC1a acetyl inh,Env fusion inh,FGF22 binding,EWS-Fli block,PAX8 inh HTS
CC(=O)c1ccc(Nc2c3c(nc4ccccc24)CCCC3)cc1,-,-,-,-,71.1,-
COC1C(CO)OC(n2c3c(Cl)cccc3c3c4c(c5c6cccc(Cl)c6[nH]c5c32)C(=O)NC4=O)C(O)C1O (centres undefined),-,-,-,.,56.0,113.1
COc1ccc(S(=O)(=O)Nc2ccc3c(c2)CC(=O)N([C@H](C)CO)C[C@H](C)[C@H](CN(C)Cc2ccc(C(=O)O)cc2)O3)cc1,-,-,-,-,-,-
CCC(=O)N1CC2(C1)[C@@H](c1ccccc1)[C@@H](CO)N2S(=O)(=O)Cc1ccccc1,.,-,.,-,-,-
COc1cc2c(cc1O)C=[N+](Cc1cccc(OC(F)(F)F)c1)CC2,.,.,-,-,-,-
O=C(C[C@@H]1CC[C@@H]2[C@H](COC[C@@H](O)CN2Cc2cc(F)ccc2F)O1)NCc1ccccc1,-,-,.,-,-,-
C/C=C/c1cnc2c(c1)C(=O)N([C@H](C)CO)C[C@H](C)[C@H](CN(C)C(=O)Nc1ccc(C(F)(F)F)cc1)O2,.,-,-,-,-,.
Clc1ccccc1OCc1nnc(-c2ccccc2Br)o1,.,-,.,.,.,.
Cc1ccc(S(=O)(=O)N(C)C[C@@H]2OCCCC[C@@H](C)Oc3ccc(NC(=O)CCCN(C)C)cc3C(=O)N([C@@H](C)CO)C[C@H]2C)cc1,-,-,-,-,-,-
C[C@H](O)C#Cc1cnc2c(c1)C(=O)N([C@@H](C)CO)C[C@@H](C)[C@@H](CN(C)Cc1ccc(-c3ccccc3)cc1)O2,-,-,-,-,-,-
C[C@@H]1CN([C@H](C)CO)C(=O)Cc2cc(NC(=O)Nc3ccc4c(c3)OCO4)ccc2O[C@H]1CN(C)Cc1ccncc1,.,-,.,-,-,-
COC(=O)c1ccc(/C=C/c2c(-c3ccc(OC)cc3)oc3ccccc23)cc1,-,-,-,-,-,-
Cc1ccc(S(=O)(=O)Nc2ccc3c(c2)C(=O)N([C@H](C)CO)C[C@H](C)[C@H](CN(C)S(=O)(=O)c2ccc(C)cc2)OCCCC[C@H](C)O3)cc1,-,-,-,-,-,63
Cc1cccc(NC(=O)/C=C/c2ccc([N+](=O)[O-])s2)c1,-,.,-,-,68,73
O=S(=O)(c1cccc2ccccc12)N1CCCCC1,-,-,-,-,-,-
CO[C@H]1CN(C)C(=O)c2ccc(NC(C)=O)cc2OC[C@@H](C)N(CCc2ccccc2)C[C@H]1C,-,-,.,-,-,.
O=C(CSc1nnc(-c2ccccc2)o1)Nc1ccccc1F,-,.,-,-,78,-
O=C1c2ccccc2CCC12OC2c1ccc([N+](=O)[O-])cc1 (centres undefined),-,.,-,44,-,-
COc1ccc(-c2nn(CCC(=O)O)cc2CCC(=O)O)cc1,.,-,.,.,.,.
